Assay results: ChEMBL document CHEMBL4477162, “Galanthamine, Plicamine, and Secoplicamine Alkaloids from Zephyranthes candida and Their Anti-acetylcholinesterase and Anti-inflammatory Activities” (J Nat Prod, 2016)
Activity calls are given as the source filed them. The calls are words filed in the database; no cut-off is given here.

Legend:
[1] = molecular target: Acetylcholinesterase (Electrophorus electricus, UniProt O42275); test: Inhibition of electric eel AChE using acetylthiocholine iodide as substrate measured every 13 secs by Ellman's method
[2] = tested on: RAW264.7; test: Antiinflammatory activity in mouse RAW264.7 cells assessed as inhibition of LPS-induced NO production at 200 uM after 24 hrs by Griess assay; format: functional, cell-based
[3] = tested on: RAW264.7; test: Antiinflammatory activity in mouse RAW264.7 cells assessed as inhibition of LPS-induced NO production after 24 hrs by Griess assay; format: functional, cell-based; settings: RAW264.7, 24 h
Procedure, shortened: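 LPS-stimulated RAW 264.7 mouse macrophages; compound inhibition of NO production measured, with dexamethasone as positive control. The protocol follows a previously described method.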

[4] = tested on: RAW264.7; test: Cytotoxicity against mouse RAW264.7 cells at 200 uM; format: cell-based; settings: raw264.7, 200 µM

Sequence of Acetylcholinesterase (O42275 whole entry): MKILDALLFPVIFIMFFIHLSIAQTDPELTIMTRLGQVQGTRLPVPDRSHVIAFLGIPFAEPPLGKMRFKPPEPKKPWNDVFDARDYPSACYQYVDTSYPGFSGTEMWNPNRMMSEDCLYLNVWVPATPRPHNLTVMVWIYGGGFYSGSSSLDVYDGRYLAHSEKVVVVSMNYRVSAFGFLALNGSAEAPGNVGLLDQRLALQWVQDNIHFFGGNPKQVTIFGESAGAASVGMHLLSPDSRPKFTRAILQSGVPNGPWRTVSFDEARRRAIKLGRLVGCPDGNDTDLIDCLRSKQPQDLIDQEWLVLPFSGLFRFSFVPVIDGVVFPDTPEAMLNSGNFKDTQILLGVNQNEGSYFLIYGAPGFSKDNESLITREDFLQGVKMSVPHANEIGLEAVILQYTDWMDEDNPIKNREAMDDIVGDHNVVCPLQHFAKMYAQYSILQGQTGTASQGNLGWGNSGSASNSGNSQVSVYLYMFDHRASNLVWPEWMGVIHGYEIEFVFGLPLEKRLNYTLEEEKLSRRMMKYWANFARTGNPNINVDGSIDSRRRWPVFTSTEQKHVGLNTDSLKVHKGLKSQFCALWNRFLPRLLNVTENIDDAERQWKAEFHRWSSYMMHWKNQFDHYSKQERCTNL

Row | SMILES | inhibition [2] | further results
1 | CN1Cc2ccc(O)c3c2[C@@]2(C=C[C@H](O)C[C@@H]2O3)[C@@H](O)C1 | inactive | IC50 [1]: 169 µM
2 | CN1CC[C@@]23CC[C@H](O)C[C@@H]2Oc2c(O)ccc(c23)C1 | inactive | –
3 | CN1Cc2ccc(O)c3c2[C@@]2(CC[C@H](O)C[C@@H]2O3)[C@@H](O)C1 | inactive | –
4 | COc1ccc2c3c1O[C@H]1[C@@H](O)[C@@H](O)C=C[C@@]31[C@@H](O)CN(C)C2 | inactive | –
5 | CC[C@H](C)CN1Cc2cc3c(cc2[C@@]24C=C[C@@H](OC)C[C@@H]2N(C)C(=O)[C@@H]14)OCO3 | inactive | –
6 | CO[C@@H]1C=C[C@@]2(C(=O)N(CCC(C)C)Cc3cc4c(cc32)OCO4)[C@@H](N(C)C=O)C1 | – | IC50 [3]: 23.6 µM; Activity [4]: Non-Toxic
7 | COc1ccc2c3c1O[C@H]1C[C@@H](O)CC[C@@]31[C@@H](O)CN(C)C2 | inactive | –
8 | CCCCCCN1Cc2cc3c(cc2[C@@]24C=C[C@@H](OC)C[C@@H]2N(C)C(=O)[C@@H]14)OCO3 | inactive | –
9 | CO[C@@H]1C=C[C@@]23c4cc5c(cc4C[N+]([O-])(CCC(C)C)[C@@H]2C(=O)N(C)[C@H]3C1)OCO5 (stereo partly drawn) | inactive | IC50 [1]: 57.3 µM
10 | CO[C@@H]1C=C[C@@]23c4cc5c(cc4CN(CCCC(=O)O)[C@@H]2C(=O)N(C)[C@H]3C1)OCO5 | – | IC50 [3]: 18.8 µM; Activity [4]: Non-Toxic
11 | CO[C@@H]1C=C[C@@]23c4cc5c(cc4CN(C)[C@@H]2C(=O)N(C)[C@H]3C1)OCO5 | inactive | –
12 | CO[C@@H]1C=C[C@@]2(C(=O)N(C)Cc3cc4c(cc32)OCO4)[C@@H](N(C)C=O)C1 | inactive | –
13 | COc1ccc2c3c1O[C@H]1C[C@@H](O)C=C[C@@]31CCN(C)C2 | inactive | –
14 | CO[C@@H]1C=C[C@@]23c4cc5c(cc4C[N+]([O-])(CCc4ccc(O)cc4)[C@@H]2C(=O)N(C)[C@H]3C1)OCO5 (stereo partly drawn) | – | IC50 [3]: 7.5 µM; IC50 [1]: 75.3 µM; Activity [4]: Non-Toxic
15 | COc1ccc2c3c1O[C@H]1C[C@@H](O)C=C[C@@]31[C@@H](O)CN(C)C2 | inactive | –
16 | CN1CC[C@@]23C=C[C@H](O)C[C@@H]2Oc2c(O)ccc(c23)C1 | inactive | –
17 | CO[C@@H]1C=C[C@@]23c4cc5c(cc4CN(CCc4c[nH]c6ccccc46)[C@@H]2C(=O)N(C)[C@H]3C1)OCO5 | – | IC50 [3]: 18 µM; IC50 [1]: 111 µM; Activity [4]: Non-Toxic
18 | CO[C@@H]1C=C[C@@]23c4cc5c(cc4CN(CCC(C)C)[C@@H]2C(=O)N(C)[C@H]3C1)OCO5 | inactive | –
19 | COc1ccc2c3c1O[C@H]1C[C@@H](O)C=C[C@@]31[C@@H](O)C[N+](C)([O-])C2 (stereo partly drawn) | inactive | –
20 | COc1ccc2c3c1O[C@H]1C[C@@H](O)CC[C@@]31[C@@H](O)C[N+](C)([O-])C2 (stereo partly drawn) | inactive | –
21 | CO[C@@H]1C=C[C@@]23c4cc5c(cc4CN(CCc4ccccc4)[C@@H]2C(=O)N(C)[C@H]3C1)OCO5 | – | IC50 [3]: 10.2 µM; Activity [4]: Non-Toxic
22 | CO[C@@H]1C=C[C@@]23c4cc5c(cc4C=N[C@@H]2C(=O)N(C)[C@H]3C1)OCO5 | inactive | –
23 | COc1ccc2c3c1O[C@H]1C[C@@H](O)CC[C@@]31CCN(C)C2 | inactive | –
24 | CO[C@@H]1C=C[C@@]23c4cc5c(cc4CN(CCc4ccc(O)cc4)[C@@H]2C(=O)N(C)[C@H]3C1)OCO5 | inactive | –
